Measurements from ChEMBL document CHEMBL1156006, “Potent and cellularly active 4-aminoimidazole inhibitors of cyclin-dependent kinase 5/p25 for the treatment of Alzheimer's disease” (Bioorg Med Chem Lett, 2009).

Key:
[1] = biological target: T1, Cyclin-dependent kinase 5/CDK5 activator 1 (Homo sapiens, UniProt Q00535); assay: Inhibition of CDK5/p25 by scintillation proximity assay; type: protein-complex assay
[2] = Selectivity ratio, IC50 for CDK2/cyclin E over IC50 for CDK5/p25
[3] = biological target: T1, Cyclin-dependent kinase 5/CDK5 activator 1; assay: Inhibition of human CDK5/p25 expressed in CHO cells after 2 hrs by whole cell assay; type: cell-based
Method in brief: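 The cell line carries doxycycline-regulated CDK5, p25 and tau transgenes and was kept uninduced in doxycycline medium. Expression was induced by removing doxycycline for 24 h. Cells were then treated with compound for 2 h and lysed. Phosphorylated tau was measured in detergent-soluble extracts by AlphaLISA.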

[4] = Apparent permeability from basolateral to apical side in human Caco-2 cells
[5] = Apparent permeability from apical to basolateral side in human Caco-2 cells
[6] = Plasma concentration in FV/B mouse at 2 mg/kg, sc after 1 hr; type: ADME, organism-based; design: dose 2 mg/kg, route subcutaneous
[7] = Plasma concentration in MDR1A/1B knockout mouse at 2 mg/kg, sc after 1 hr; type: ADME, organism-based; design: dose 2 mg/kg, route subcutaneous
[8] = Drug level in FV/B mouse brain at 2 mg/kg, sc after 1 hr; type: ADME, organism-based; design: dose 2 mg/kg, route subcutaneous; settings: read-out: Drug uptake
[9] = Drug level in MDR1A/1B knockout mouse brain at 2 mg/kg, sc after 1 hr; type: ADME, organism-based; design: dose 2 mg/kg, route subcutaneous; settings: read-out: Drug uptake
[10] = Ratio of drug level from brain to plasma in FV/B mouse at 2 mg/kg, sc after 1 hr
[11] = Ratio of drug level from brain to plasma in MDR1A/1B knockout mouse at 2 mg/kg, sc after 1 hr
[12] = biological target: Glycogen synthase kinase-3 beta (Homo sapiens) (UniProt P49841); assay: Inhibition of GSK3-beta at 10 uM by scintillation proximity assay
Sequence of Glycogen synthase kinase-3 beta (Homo sapiens) (P49841 whole entry, looked up): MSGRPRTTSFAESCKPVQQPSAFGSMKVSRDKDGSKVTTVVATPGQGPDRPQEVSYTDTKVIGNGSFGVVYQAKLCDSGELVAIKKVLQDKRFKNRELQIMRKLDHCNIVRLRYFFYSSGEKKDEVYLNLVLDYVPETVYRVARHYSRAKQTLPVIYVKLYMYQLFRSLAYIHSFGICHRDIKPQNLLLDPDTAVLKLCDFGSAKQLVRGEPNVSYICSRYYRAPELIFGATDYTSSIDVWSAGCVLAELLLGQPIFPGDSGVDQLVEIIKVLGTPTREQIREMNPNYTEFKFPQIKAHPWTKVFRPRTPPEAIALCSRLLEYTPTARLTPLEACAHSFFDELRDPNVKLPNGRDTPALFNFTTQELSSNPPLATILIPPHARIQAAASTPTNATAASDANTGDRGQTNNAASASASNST
Method in brief: (§1)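 Single-concentration profiling by scintillation proximity assay across a 20-kinase panel, including AMPK, GSK3b, MAPK1 and PHK. Compound was tested at 10, with ATP at the Km of each kinase.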

[13] = biological target: Dual specificity protein kinase CLK1 (Homo sapiens) (UniProt P49759); assay: Inhibition of CLK1 at 10 uM by scintillation proximity assay
Sequence of Dual specificity protein kinase CLK1 (Homo sapiens) (P49759 whole entry, looked up): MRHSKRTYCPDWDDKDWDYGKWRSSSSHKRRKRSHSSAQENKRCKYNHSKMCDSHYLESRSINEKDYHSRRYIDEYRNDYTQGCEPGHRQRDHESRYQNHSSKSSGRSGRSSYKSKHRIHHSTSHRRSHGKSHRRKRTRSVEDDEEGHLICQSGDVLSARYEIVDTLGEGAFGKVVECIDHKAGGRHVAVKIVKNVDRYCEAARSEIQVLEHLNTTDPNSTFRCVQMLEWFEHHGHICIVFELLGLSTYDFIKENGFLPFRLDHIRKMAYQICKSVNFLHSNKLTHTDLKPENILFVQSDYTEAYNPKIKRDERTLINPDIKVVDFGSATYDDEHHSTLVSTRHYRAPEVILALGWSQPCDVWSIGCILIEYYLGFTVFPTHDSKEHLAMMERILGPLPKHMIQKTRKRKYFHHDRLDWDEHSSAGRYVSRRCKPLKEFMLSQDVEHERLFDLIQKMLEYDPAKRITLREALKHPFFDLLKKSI

[14] = biological target: Dual specificity protein kinase CLK1 (Homo sapiens) (UniProt P49759); assay: Inhibition of CLK1 at 1 uM by scintillation proximity assay
[15] = biological target: Glycogen synthase kinase-3 beta (Homo sapiens) (UniProt P49841); assay: Inhibition of GSK3-beta at 1 uM by scintillation proximity assay
[16] = biological target: Mitogen-activated protein kinase 1 (Homo sapiens) (UniProt P28482); assay: Inhibition of MAPK1/ERK2 at 10 uM by scintillation proximity assay; method in brief: as §1
Sequence of Mitogen-activated protein kinase 1 (Homo sapiens) (P28482 whole entry, canonical isoform): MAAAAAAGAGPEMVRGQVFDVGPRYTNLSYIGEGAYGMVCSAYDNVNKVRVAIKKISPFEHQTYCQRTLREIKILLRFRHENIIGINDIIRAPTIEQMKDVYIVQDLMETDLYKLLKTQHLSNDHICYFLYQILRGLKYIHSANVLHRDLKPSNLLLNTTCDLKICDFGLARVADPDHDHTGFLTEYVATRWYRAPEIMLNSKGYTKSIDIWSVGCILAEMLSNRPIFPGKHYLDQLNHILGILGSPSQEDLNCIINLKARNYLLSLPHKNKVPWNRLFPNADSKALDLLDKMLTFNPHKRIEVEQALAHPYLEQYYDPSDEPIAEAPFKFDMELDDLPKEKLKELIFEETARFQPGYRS

[17] = biological target: Mitogen-activated protein kinase 1 (Homo sapiens) (UniProt P28482); assay: Inhibition of MAPK1/ERK2 at 1 uM by scintillation proximity assay
[18] = biological target: Casein kinase I isoform delta (Homo sapiens) (UniProt P48730); assay: Inhibition of CK1delta at 10 uM by scintillation proximity assay
Sequence of Casein kinase I isoform delta (Homo sapiens) (P48730 whole entry, looked up, canonical isoform): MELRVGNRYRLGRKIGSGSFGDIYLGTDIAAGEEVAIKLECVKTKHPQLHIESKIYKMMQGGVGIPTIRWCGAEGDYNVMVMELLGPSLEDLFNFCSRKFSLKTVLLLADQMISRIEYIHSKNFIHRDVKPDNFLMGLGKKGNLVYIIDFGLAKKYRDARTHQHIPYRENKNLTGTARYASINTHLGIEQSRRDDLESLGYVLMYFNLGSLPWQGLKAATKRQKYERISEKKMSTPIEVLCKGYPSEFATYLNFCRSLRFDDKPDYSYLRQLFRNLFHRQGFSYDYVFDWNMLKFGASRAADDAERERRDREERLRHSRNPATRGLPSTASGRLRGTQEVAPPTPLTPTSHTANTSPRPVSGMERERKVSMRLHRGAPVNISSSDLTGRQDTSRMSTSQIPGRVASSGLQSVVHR

[19] = biological target: Casein kinase I isoform delta (Homo sapiens) (UniProt P48730); assay: Inhibition of CK1delta at 1 uM by scintillation proximity assay
[20] = biological target: T2, Cyclin-dependent kinase 2/cyclin A (Homo sapiens) (UniProt P24941+P20248+P78396); assay: Inhibition of CDK2/cyclin A at 10 uM by scintillation proximity assay; type: protein-complex assay
[21] = biological target: T2, Cyclin-dependent kinase 2/cyclin A (Homo sapiens); assay: Inhibition of CDK2/cyclin A at 1 uM by scintillation proximity assay; type: protein-complex assay
[22] = Inhibition of AMPK at 10 uM by scintillation proximity assay; method in brief: as §1
[23] = Inhibition of PHK at 10 uM by scintillation proximity assay; method in brief: as §1
[24] = Selectivity ratio, IC50 for human CDK5/p25 by whole cell assay over IC50 for CDK5/p25

T1 sequence (Q00535 whole entry): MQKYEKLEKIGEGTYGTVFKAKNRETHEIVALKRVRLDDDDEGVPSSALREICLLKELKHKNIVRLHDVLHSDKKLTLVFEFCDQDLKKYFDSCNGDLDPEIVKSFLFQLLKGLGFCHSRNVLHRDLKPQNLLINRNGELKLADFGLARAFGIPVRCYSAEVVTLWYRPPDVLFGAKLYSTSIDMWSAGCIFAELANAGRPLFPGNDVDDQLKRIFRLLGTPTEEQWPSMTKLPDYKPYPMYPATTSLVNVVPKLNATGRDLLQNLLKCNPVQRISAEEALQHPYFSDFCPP
T1 sequence (Q15078 whole entry, further chain): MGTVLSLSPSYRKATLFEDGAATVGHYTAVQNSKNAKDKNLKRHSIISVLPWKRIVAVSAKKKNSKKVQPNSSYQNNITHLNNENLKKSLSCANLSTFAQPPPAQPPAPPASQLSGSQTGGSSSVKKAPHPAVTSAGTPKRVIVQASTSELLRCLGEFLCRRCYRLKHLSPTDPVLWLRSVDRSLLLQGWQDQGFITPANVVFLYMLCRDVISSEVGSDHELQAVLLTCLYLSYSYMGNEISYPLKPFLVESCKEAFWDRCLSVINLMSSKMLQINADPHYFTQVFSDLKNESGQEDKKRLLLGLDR

Compound	IC50 [1] [nM]	Ratio IC50 [2]	other results
COc1ccc(CC(=O)Nc2cn([C@H]3C[C@H](O)C3)cn2)cc1	1090	0.7	
COc1ccc(CC(=O)Nc2cn([C@H]3C[C@@H](NS(C)(=O)=O)C3)cn2)cc1	178	6	
COc1ccc(CC(=O)Nc2cn(C3CC3)cn2)cc1	814		
COc1ccc(CC(=O)Nc2cn(C)cn2)cc1	> 10000		
O=C(Cc1cccc2ccccc12)Nc1cn([C@H]2C[C@@H](NC(=O)c3ccccn3)C2)cn1	14	20	IC50 [3]: 1300 nM; Papp B→A [4]: 21 ×10⁻⁶ cm/s; Papp A→B [5]: 26 ×10⁻⁶ cm/s
COc1ccc(CC(=O)Nc2cn(C(C)C)cn2)cc1	425		
O=C(Cc1cccc2ccccc12)Nc1cn(C2CCC2)cn1	46		
COc1ccc(CC(=O)Nc2cn([C@H]3C[C@H](C(=O)OC)C3)cn2)cc1	4380	0.2	
O=C(Cc1ccccc1)Nc1cn(C2CCC2)cn1	500		
CC(=O)N(C)[C@H]1C[C@@H](n2cnc(NC(=O)Cc3cccc4ccccc34)c2)C1	107	15	
Cc1cccc(C(=O)N[C@H]2C[C@@H](n3cnc(NC(=O)Cc4cccc5ccccc45)c3)C2)n1	6		IC50 [3]: 230 nM; concentration at 1 h [6]: 280 ng/mL; concentration at 1 h [7]: 336 ng/mL; concentration at 1 h [8]: 34 ng/g; concentration at 1 h [9]: 383 ng/g; Kp at 1 h [10]: 0.12; Kp at 1 h [11]: 1.1
O=C(Cc1cccc2ccccc12)Nc1cn([C@H]2C[C@@H](NC(=O)c3ccncc3)C2)cn1	28	11	
NC(=O)[C@H]1C[C@@H](n2cnc(NC(=O)Cc3cccc4ccccc34)c2)C1	391	2	
O=C(Cc1ccccc1)Nc1ncc(C2CCC2)s1	64	1.5	
COc1ccc(CC(=O)Nc2cn([C@H]3C[C@@H](NC(C)=O)C3)cn2)cc1	9	7	inhibition [12]: 100%; inhibition [13]: 92%; inhibition [14]: 55%; inhibition [15]: 94%; inhibition [16]: 89%; inhibition [17]: 47%; inhibition [18]: 39%; inhibition [19]: 7%; inhibition [20]: 101%; inhibition [21]: 94%
COc1ccc(CC(=O)Nc2cn(C3CCC3)cn2)cc1	145		inhibition [12]: 34%; inhibition [22]: 48%; inhibition [23]: 32%
COc1ccc(CC(=O)Nc2cn(C3CCCCC3)cn2)cc1	748		
O=C(Cc1cccc2ccccc12)Nc1cn([C@H]2C[C@@H](NC(=O)c3cccc(Cl)n3)C2)cn1	6	34	IC50 [3]: 673 nM; Ratio IC50 [24]: 100
COc1ccc(CC(=O)Nc2cn([C@H]3C[C@@H](O)C3)cn2)cc1	95	0.7	
COc1ccc(CC(=O)Nc2cn([C@H]3C[C@@H](C(=O)OC)C3)cn2)cc1	145	0.7	
COc1ccc(CC(=O)Nc2cn(C3CCCC3)cn2)cc1	154		
COc1ccc(CC(=O)Nc2cn(Cc3ccccc3)cn2)cc1	8640		
CC(=O)N[C@H]1C[C@@H](n2cnc(NC(=O)Cc3cccc4ccccc34)c2)C1	8	17	IC50 [3]: > 30000 nM; Papp B→A [4]: 17.5 ×10⁻⁶ cm/s; Papp A→B [5]: 1.5 ×10⁻⁶ cm/s
O=C(Cc1cccc2ccccc12)Nc1cn([C@H]2C[C@@H](NC(=O)c3cccnc3)C2)cn1	46	15	IC50 [3]: > 30000 nM
